Screening data from PubChem BioAssay.
SUMO HTRF inh: blocks human SUMOylation mediated by UBC9; P63279; HTRF SUMOylation assay, SAE1/SAE2 + UBC9, in vitro; inhibition, % at 35 µM; 0.36% of 290,000 active; AID 2006; in the data active = inhibition above about 50%, passing the limit was not always enough; inconclusive = no clear call, values can overlap the other calls
Target sequence (P63279 whole entry, looked up): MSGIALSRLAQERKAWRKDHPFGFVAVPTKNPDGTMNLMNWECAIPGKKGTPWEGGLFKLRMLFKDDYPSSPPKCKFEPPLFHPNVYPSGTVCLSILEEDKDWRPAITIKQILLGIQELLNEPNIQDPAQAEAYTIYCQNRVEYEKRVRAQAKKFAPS
ZTA DNA inh: counter-screen for EBNA-1 inhibitors: inhibitors of Epstein-Barr virus ZTA; P03206; ZTA-DNA binding, fluorescence polarization; inhibition, % at 11 µM; 0.15% of 320,000 active; AID 2234; in the data active = inhibition above about 33%
Target sequence (P03206 whole entry, looked up): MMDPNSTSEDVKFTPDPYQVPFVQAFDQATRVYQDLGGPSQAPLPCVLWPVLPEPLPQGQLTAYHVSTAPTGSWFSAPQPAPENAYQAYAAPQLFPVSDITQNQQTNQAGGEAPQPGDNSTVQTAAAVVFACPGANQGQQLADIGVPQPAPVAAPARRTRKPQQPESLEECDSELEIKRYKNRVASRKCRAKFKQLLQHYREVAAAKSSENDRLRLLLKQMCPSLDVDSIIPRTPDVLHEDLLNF
HCV NS3 hel inh: inhibitors of Hepatitis C virus NS3 helicase; NS3 helicase DNA unwinding, Cy5 molecular beacon fluorescence; inhibition, % at 10.9 µM; 0.56% of 290,000 active; AID 1800;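 active = inhibition above the mean of all tested compounds plus 3 SD, set per campaign, cut at about 35% in these data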;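 note: 0% = DMSO wells and 100% = thioflavine S control wells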
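Test system: hepatitis C virus NS3 helicase domain fragment enzyme. Also added: annealed dual-labelled DNA beacon duplex, ATP-started. Timing: 60 min unwinding reaction at 25 °C after ATP addition. Technique: Cy5 fluorescence. Measure: % inhibition of unwinding.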
EBNA-1 inhibitor: blocks EBNA-1 binding to DNA; 0.34% of 300,000 active; inhibition, % at 14.8 µM; EBNA-1 DNA binding, fluorescence polarization; in the data active = inhibition above about 28%
core dimer inh: HCV core protein dimerization inhibition; inhibition, % at 5 µM; AID 1899; 0.33% of 300,000 active; TR-FRET GST/Flag-core106 dimerization, 1536-well;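 active = inhibition above the mean of all tested compounds plus 3 SD, set per screening campaign, cut at about 45% in these data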
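assay system = GST-tagged and Flag-tagged HCV core protein residues 1-106 | controls = unlabelled core106 and no-GST-core106 wells | incubation = compound-protein-antibody incubation 4 h at 22.5 °C | probe or stimulus = Eu donor and XL665 acceptor anti-tag antibodies | read-out = % inhibition based on acceptor/donor emission ratio | signal = TR-FRET 671 and 617 nm emission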
Zta DNA confirm: EBV ZTA DNA binding inhibition, confirmation; shares compounds with ZTA DNA inh; Zta-ZRE DNA binding, fluorescence polarization; inhibition, % at 11.1 µM; 30% of 320 active;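 active = mean inhibition across triplicate runs above the hit threshold derived for the original primary screen, cut at about 33% in these data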;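 note: 0% = Zta with DMSO and 100% = wells lacking Zta protein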
EBNA1 counter: EBNA-1 DNA binding inhibition, counter-screen for ZTA; shares compounds with ZTA DNA inh; fluorescence polarization; inhibition, % at 14.8 µM; 320 tested, under 10 active; AID 2362; call rule not given here
Starred values were filed as active, the others as inactive; ? = inconclusive; · = not tested or not shown; ! = not confirmed by another sample. A selection: hits, their analogues and other compounds. The true share with any hit is near 1.4%.

SMILES | SUMO HTRF inh | ZTA DNA inh | HCV NS3 hel inh | EBNA-1 inhibitor | core dimer inh | Zta DNA confirm | EBNA1 counter
COc1ccc(OC)c(S(=O)(=O)N2CCN(C(=O)c3cc(C4CC4)nn3-c3ccccc3)CC2)c1 | · | -3 | · | · | · | · | ·
Cc1cc(C)cc(OCC(=O)Nc2ccncc2)c1 | 4 | 1 | -3 | -7 | -3 | · | ·
Cc1nc(CCNC(=O)c2cc(COc3ccc(F)cc3Cl)on2)sc1C | 27 | -1 | 0 | 0 | -1 | · | ·
O=C(COC(=O)/C=C/c1ccc(F)cc1)Nc1cc(C(F)(F)F)ccc1N1CCOCC1 | -30 | 4 | 7 | 8 | 4 | · | ·
C#CCOCCOCCOCCNc1nc(N2CCN(C(=O)CCCCCCCCCCNC(=O)Cn3cc(CCCCCN)nn3)CC2)nc(N2CCN(C(=O)CCCCCCCCCCNC(=O)[C@@H](CCC(=O)O)n3cc(CCCCCN)nn3)CC2)n1 | · | 61* | · | 4 | -7 | 3 | -7
CCCCn1c(N)c(N(CCOC)C(=O)CCCc2nc3ccccc3c(=O)[nH]2)c(=O)[nH]c1=O | · | 136* | · | 2 | -3 | 3 | 1
COc1cccc(/C=C/C(=O)NCc2ccc(S(N)(=O)=O)cc2)c1 | 12 | -4 | 0 | 4 | 1 | · | ·
Cc1ccc(S(=O)(=O)/N=C2/NC(=O)/C(=C/c3cc([N+](=O)[O-])ccc3O)S2)cc1 | 13 | 34* | 13 | -7 | 2 | 41* | -1
O=C(O)c1cccc(-n2cccc2/C=C\[N+](=O)[O-])c1 | 36 | 25 | 28 | 9 | -2 | · | ·
CCCCC(=O)Nc1ccc(C(=O)NNC(=O)CCCOc2ccc(Cl)cc2Cl)cc1 | 10 | 8 | 7 | 4 | 24 | · | ·
COCCCn1c(=O)c2ccccc2n(Cc2cc(C(=O)OC)ccc2OC)c1=O | 4 | 8 | -4 | -5 | -3 | · | ·
CCCCn1c(N)c(N(CCOC)C(=O)c2cc(-c3ccccc3Cl)nc3ccccc23)c(=O)[nH]c1=O | · | 2 | · | -15 | 2 | · | ·
CCOc1cc(/C=C\c2[nH]c(=O)[nH]c(=O)c2[N+](=O)[O-])ccc1OC(C)CC (stereo not drawn) | 20 | 39* | 5 | 9 | 12 | 43* | -2
COc1ccc(C(=O)COC(=O)c2cc(C)no2)c(OC)c1 | · | -4 | · | · | · | · | ·
CCN(CCO)c1ccc(NC(=S)Nc2cccc(S(=O)(=O)N(C)C)c2)cc1 | 27 | 41* | 22 | 23 | -10 | 9 | 3
COCCN(Cc1ccccc1)C(=O)c1ccc(C(=O)c2ccccc2)cc1 | · | -3 | · | · | · | · | ·
Nc1c(C(=O)NCc2ccc(F)cc2)c2nc3ccccc3nc2n1CCCN1CCOCC1 | 45 | 66* | -20 | 7 | -1 | 11 | 1
COc1ccccc1C(=O)N(C)c1nnc(-c2ccccc2)s1 | -9 | 0 | 8 | -16 | -4 | · | ·
O=C(NCC1CCCN1S(=O)(=O)c1cccs1)c1cccc(F)c1 (stereo not drawn) | · | 3 | · | -1 | 0 | · | ·
C#CCOCCOCCOCCNc1nc(N2CCN(C(=O)CCCCCCCCCCNC(=O)[C@H]([C@@H](C)CC)n3cc(CCCCCN)nn3)CC2)nc(N2CCN(C(=O)CCCCCCCCCCNC(=O)[C@H]([C@@H](C)CC)n3cc(CCCCN=C(N)N)nn3)CC2)n1 | · | 163* | · | 5 | 7 | 55* | -15
O=C(COc1ccccc1/C=C\c1[nH]c(=O)[nH]c(=O)c1[N+](=O)[O-])Nc1ccccc1 | 0 | 48* | 21 | -5 | 32 | 72* | -1
CCOC(=O)C1(Cc2ccccc2)CCCN(S(=O)(=O)N(C)C)C1 (stereo not drawn) | 8 | 4 | 2 | -1 | 6 | · | ·
Cc1nnc(SCC(=O)Nc2sccc2C#N)s1 | 10 | 6 | 18 | -10 | 33 | · | ·
COc1cc(CN2CCN(CCCc3ccccc3)C(CCO)C2)cc(OC)c1O (stereo not drawn) | 0 | 7 | -19 | 2 | 11 | · | ·
O=C(Nc1csnn1)c1csnn1 | 0 | 49* | 1 | -22 | 3 | -1 | -1
SMILES | SUMO HTRF inh | ZTA DNA inh | HCV NS3 hel inh | EBNA-1 inhibitor | core dimer inh | Zta DNA confirm | EBNA1 counter
CN1CCN(Cc2c(O)ccc3occ(C(=O)c4ccccc4)c23)CC1 | -13 | -17 | -13 | -4 | -8 | · | ·
CC1=CC(C)(C)Nc2ccccc21 | 5 | 39*! | -13 | 14 | -2 | 22 | 11
Cc1cccc(CN2C(=O)/C(=C\c3ccc(C(=O)NCCCN4CCN(C)CC4)cc3)Oc3ccccc32)c1 | 23 | 70* | -73 | 5 | -11 | 50* | -10
COc1ccc(S(=O)(=O)Nc2cccc(C)n2)c2ccccc12 | 24 | 34* | -10 | 6 | 3 | 6 | -4
O=C(NS(=O)(=O)Nc1ccc(Br)cn1)c1c[nH]c2ccccc12 | 5 | -6 | -3 | 0 | -4 | · | ·
Cc1cc(=O)[nH]c(N/N=C/c2cc(C)n(CC(F)(F)F)c2C)n1 | 6 | 4 | -6 | -12 | -6 | · | ·
CCc1nc(SCC(=O)Nc2nccs2)c2oc3ccccc3c2n1 | 12 | 42* | -3 | 4 | 24 | 38* | 16
CC(=O)c1sc(NC(=O)c2oc3ccc(F)cc3c2C)nc1C | · | 67* | · | · | · | 47* | 8
Nc1cc2nsnc2cc1Br | 100* | 68* | 9 | 0 | -73 | 28 | -3
CCc1ccc(S(=O)(=O)/N=C2\C=C(Nc3ccc(C(=O)O)cc3)C(=O)c3ccccc32)cc1 | ? | 53* | -4 | -4 | -2 | 52* | 2
COc1ccc(CNC(=O)N2CCc3ccccc3C2)cc1Cl | 2 | -12 | -1 | 1 | -13 | · | ·
CCC(Oc1ccccc1)C(=O)Nc1nc2ccccc2[nH]1 (stereo not drawn) | 7 | 37* | -1 | -7 | -5 | 3 | -1
Cc1cc(C)nc(NC(=O)NS(=O)(=O)Nc2ccc(Br)cn2)n1 | 16 | 33* | -3 | 15 | 1 | -6 | -3
C#CCOCCOCCOCCNc1nc(N2CCN(C(=O)CCCCCCCCCCNC(=O)Cn3cc(CCCCCN)nn3)CC2)nc(N2CCN(C(=O)CCCCCCCCCCNC(=O)Cn3cc(CCCCCN)nn3)CC2)n1 | · | 49* | · | 0 | -8 | 38* | -7
COc1cccc2c1C(=O)c1c(O)c3c(c(O)c1C2=O)C[C@@](O)(C(=O)CO)C[C@@H]3O[C@H]1C[C@H](N)[C@H](O)[C@H](C)O1 | 26 | 78* | 8 | 25 | -15 | 98* | -8
CCN(CC)c1ccc(/C=C/c2ccc3ccc(OC)cc3[n+]2CC)cc1 | -29 | 50* | -15 | 11 | -29 | 30 | -1
CCOC(=O)c1c(NC(=O)Cn2nc(C(=O)O)c3ccccc3c2=O)sc(CC)c1C | -1 | 36* | 4 | -1 | 11 | -16 | -12
C=CCOc1cccc(C2C(C(=O)c3cc4ccccc4o3)=C(O)C(=O)N2c2cc(C)on2)c1 (stereo not drawn) | 2 | 12 | 32 | 19 | -1 | · | ·
